This passage reports viability results from ChEMBL document CHEMBL1137717, “Synthesis and in vitro antiproliferative activity of novel 1-benzhydrylpiperazine derivatives against human cancer cell lines” (Eur J Med Chem, 2009).

In data set [1] the test system is HepG2. The experiment in a line: Cytotoxicity against human HepG2 cells assessed as cell survival at 100 uM after 24 hrs by MTT assay relative to control. Format: functional. To be noted: HepG2, 24 h, read-out: Survival. The gist of the method: (§1)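 Cells grown in DMEM with 10% FCS (HT-29 in McCoy's with 10% FCS), seeded in 96-well plates, and grown 48 h before dosing. Exposed to 100 µM final compound (0.1% DMSO) for 24 h at 37 °C. MTT 1 mg/ml in medium was added for 4 h, formazan dissolved in DMSO, and A570 read. Survival is relative to the 0.1% DMSO control (100%); triplicate, mean ± SD.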
On the technique in general: Tetrazolium dyes change colour on reduction, which living cells bring about.

For data set [2], the system named is HeLa. Briefly: Cytotoxicity against human HeLa cells assessed as cell survival at 100 uM after 24 hrs by MTT assay relative to control. Format: functional. To be noted: read-out: Survival. An outline of the steps: as §1
Data set [3] concerns MCF7. Briefly: Cytotoxicity against human MCF7 cells assessed as cell survival at 100 uM after 24 hrs by MTT assay relative to control. The conditions noted are these: MCF7, 24 h, read-out: Survival. Format: functional. An outline of the steps:
as §1

Data set [4] in a line: Cytotoxicity against human NF103 cells assessed as cell survival at 100 uM after 24 hrs by MTT assay relative to control. Format: cell-based. The conditions noted are these: read-out: Survival. An outline of the steps:
as §1

Data set [5] concerns HT-29. Briefly: Cytotoxicity against human HT-29 cells assessed as cell survival at 100 uM after 24 hrs by MTT assay relative to control. Format: functional. To be noted: HT-29, 24 h, read-out: Survival. An outline of the steps:
as §1

For `O=C(N1CCCC1)N1CCN(C(c2ccccc2)c2ccccc2)CC1`, the viability at 100 µM in data set [1] stood at 66.2%; in data set [2] it was 64.2%; in data set [3], 71.4%; in data set [5], 70.2%. Besides, in data set [4], the viability at 24 h, 100 µM stood at 54%.
Taken in the same sequence, the figures for `S=C(Nc1ccc(Cl)cc1Cl)N1CCN(C(c2ccccc2)c2ccccc2)CC1` were 59.2%, 45.5%, 45.6%, 68.2% and 53.5%.
For the molecule `O=C(c1ccno1)N1CCN(C(c2ccccc2)c2ccccc2)CC1`, the viability at 100 µM in data set [1] came out at 46.1%; in data set [2], 46.8%; in data set [3] it was 44.2%; in data set [5] it was 47.5%. Moreover, the viability at 24 h, 100 µM in data set [4] came out at 58.6%.
Taken in the same sequence, the figures for `O=C(N1CCOCC1)N1CCN(C(c2ccccc2)c2ccccc2)CC1` were 61.9%, 53.9%, 68.7%, 63.4% and 56.1%.
Take `COc1cccc(NC(=S)N2CCN(C(c3ccccc3)c3ccccc3)CC2)c1`: the viability at 100 µM came to 64.5% in data set [1], 72.8% in data set [2], 58.7% in data set [3] and 64.8% in data set [5]. Also, the viability at 24 h, 100 µM in data set [4] is 57.8%.
Taken in the same sequence, the figures for `O=S(=O)(c1ccccc1)N1CCN(C(c2ccccc2)c2ccccc2)CC1` were 66.2%, 61.9%, 68.1%, 69.3% and 57.4%.
As for `COc1ccc(NC(=S)N2CCN(C(c3ccccc3)c3ccccc3)CC2)cc1`, the viability at 100 µM in data set [1] came to 48.8%; in data set [2] it was 66%; in data set [3], 63.7%; in data set [5] it was 55.6%. In data set [4], the viability at 24 h, 100 µM worked out at 55.9%.
Turning to `O=C(C1CC1)N1CCN(C(c2ccccc2)c2ccccc2)CC1`, the viability at 100 µM in data set [1] was determined as 62.9%; in data set [2], 70.3%; in data set [3], 61%; in data set [5] it was 72%. For the same molecule, the viability at 24 h, 100 µM in data set [4] is 55.1%.
In the case of `O=S(=O)(CC(F)(F)F)N1CCN(C(c2ccccc2)c2ccccc2)CC1`, the viability at 100 µM in data set [1] was 47.8%; in data set [2], 47.7%; in data set [3], 41.1%; in data set [5], 43.6%. In addition, the viability at 24 h, 100 µM in data set [4] was found to be 54.9%.
On to `COc1ccccc1NC(=S)N1CCN(C(c2ccccc2)c2ccccc2)CC1`, for which the viability at 100 µM in data set [1] came out at 61%; in data set [2] it was 56.8%; in data set [3], 54.5%; in data set [5], 62.1%. In addition, in data set [4], the viability at 24 h, 100 µM came to 59.7%.
Regarding `S=C(Nc1cccc(Cl)c1)N1CCN(C(c2ccccc2)c2ccccc2)CC1`, the viability at 100 µM in data set [1] worked out at 69.5%; in data set [2] it was 69.8%; in data set [3], 73.6%; in data set [5] it was 69.3%. Moreover, the viability at 24 h, 100 µM in data set [4] is 56.8%.
Taken in the same sequence, the figures for `S=C(Nc1ccc(Cl)cc1)N1CCN(C(c2ccccc2)c2ccccc2)CC1` were 66.2%, 73.9%, 66.9%, 73.8% and 54.8%.
For `O=S(=O)(c1ccc(Cl)cc1F)N1CCN(C(c2ccccc2)c2ccccc2)CC1`, in that order: 70.1%, 61.9%, 64%, 76.3% and 61%.
For `S=C(Nc1ccccc1Cl)N1CCN(C(c2ccccc2)c2ccccc2)CC1`, in that order: 71.8%, 63.1%, 69.8%, 70.8% and 59.1%.
Turning to `CC1(C)C2CCC1(CS(=O)(=O)N1CCN(C(c3ccccc3)c3ccccc3)CC1)C(=O)C2` (stereo not given), the viability at 100 µM in data set [1] was 72.6%; in data set [2], 65.2%; in data set [3], 61.7%; in data set [5], 79.2%. For the same molecule, the viability at 24 h, 100 µM in data set [4] was determined as 60.4%.
Consider `Fc1ccc(NC(=S)N2CCN(C(c3ccccc3)c3ccccc3)CC2)cc1`, for which the viability at 100 µM in data set [1] was 45.4%; in data set [2], 48.4%; in data set [3] it was 43.9%; in data set [5], 47.4%. Also, the viability at 24 h, 100 µM in data set [4] came out at 52.7%.
